In ChEMBL document CHEMBL1141202, “Novel CCR1 antagonists with oral activity in the mouse collagen induced arthritis” (Bioorg Med Chem Lett, 2005):
Blank lines part the entries; values can stand above or below the molecule they belong to.

Columns and labels:
[1] = biological target: T1, C-C chemokine receptor type 1 (Homo sapiens, UniProt P32246); assay: Antagonistic activity at human CCR1 in CHO-K1 cells; format: functional, cell-based
T1 sequence (P32246 whole entry): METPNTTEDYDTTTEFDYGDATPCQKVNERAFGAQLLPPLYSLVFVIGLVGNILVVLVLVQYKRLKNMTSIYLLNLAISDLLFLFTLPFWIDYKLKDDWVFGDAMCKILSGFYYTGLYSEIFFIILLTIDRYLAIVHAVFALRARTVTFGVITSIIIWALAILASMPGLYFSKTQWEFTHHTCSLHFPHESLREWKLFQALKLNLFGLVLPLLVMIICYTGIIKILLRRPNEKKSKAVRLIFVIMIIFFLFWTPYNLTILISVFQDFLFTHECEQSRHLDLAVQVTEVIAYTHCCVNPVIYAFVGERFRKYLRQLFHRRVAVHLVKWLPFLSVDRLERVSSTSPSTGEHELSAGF
Method in brief: (§1)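 CHO-K1 cells stably transfected with human, mouse or rat CCR1; membranes used in a scintillation proximity assay with radiolabelled MIP-1α as ligand.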

[2] = biological target: T2, C-C chemokine receptor type 1 (Mus musculus, UniProt P51675); assay: Antagonistic activity at mouse CCR1 in CHO-K1 cells; format: functional, cell-based; method in brief: as §1
T2 sequence (P51675 whole entry): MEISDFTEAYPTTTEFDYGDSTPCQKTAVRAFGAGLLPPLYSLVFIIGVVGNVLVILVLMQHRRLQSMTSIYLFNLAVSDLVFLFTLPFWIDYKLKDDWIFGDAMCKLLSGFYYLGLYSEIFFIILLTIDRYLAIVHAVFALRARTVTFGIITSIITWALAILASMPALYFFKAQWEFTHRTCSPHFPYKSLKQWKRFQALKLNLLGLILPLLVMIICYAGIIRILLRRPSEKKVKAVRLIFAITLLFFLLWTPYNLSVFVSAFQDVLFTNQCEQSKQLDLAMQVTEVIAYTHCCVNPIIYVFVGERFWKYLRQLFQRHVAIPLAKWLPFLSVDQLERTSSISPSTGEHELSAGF

[3] = biological target: T1, C-C chemokine receptor type 1; assay: Antagonistic activity at human CCR1 by inhibition of MIP-1alpha induced calcium mobilization in THP1 cells; format: functional, cell-based, THP-1
Method in brief: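 THP-1 cells with native CCR1 expression; preincubated with antagonist 30 min at RT, then stimulated with 3 nM MIP-1α; calcium response read as fluo-4 fluorescence.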

[4] = Oral bioavailability in rat; format: ADME, organism-based; details: in vivo
Rattus norvegicus = species: Rattus norvegicus; assay: Maximum concentration in rat; format: ADME, organism-based; details: in vivo
[5] = Half life in rat; format: ADME, organism-based; details: in vivo
[6] = AUC in rat; format: ADME, organism-based; details: plasma
[7] = biological target: C-C chemokine receptor type 5 (Mus musculus, UniProt P51682); assay: Inhibition of mouse CCR5
[8] = biological target: C-C chemokine receptor type 6 (Homo sapiens, UniProt P51684); assay: Inhibition of human CCR6
Sequence of C-C chemokine receptor type 6 (P51684 whole entry): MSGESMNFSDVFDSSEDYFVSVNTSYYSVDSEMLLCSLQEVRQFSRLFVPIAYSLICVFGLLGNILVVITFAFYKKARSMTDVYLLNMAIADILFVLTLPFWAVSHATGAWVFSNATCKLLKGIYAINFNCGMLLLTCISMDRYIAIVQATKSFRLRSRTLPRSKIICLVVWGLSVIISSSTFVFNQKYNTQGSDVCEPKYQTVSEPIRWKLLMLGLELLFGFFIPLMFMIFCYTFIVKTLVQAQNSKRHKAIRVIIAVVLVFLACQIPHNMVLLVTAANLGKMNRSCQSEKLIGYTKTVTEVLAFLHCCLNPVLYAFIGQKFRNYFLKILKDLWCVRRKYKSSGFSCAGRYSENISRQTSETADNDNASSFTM

[9] = biological target: 5-hydroxytryptamine receptor 1A (Homo sapiens, UniProt P08908); assay: Inhibition of human 5HT1A receptor
Sequence of 5-hydroxytryptamine receptor 1A (P08908 whole entry): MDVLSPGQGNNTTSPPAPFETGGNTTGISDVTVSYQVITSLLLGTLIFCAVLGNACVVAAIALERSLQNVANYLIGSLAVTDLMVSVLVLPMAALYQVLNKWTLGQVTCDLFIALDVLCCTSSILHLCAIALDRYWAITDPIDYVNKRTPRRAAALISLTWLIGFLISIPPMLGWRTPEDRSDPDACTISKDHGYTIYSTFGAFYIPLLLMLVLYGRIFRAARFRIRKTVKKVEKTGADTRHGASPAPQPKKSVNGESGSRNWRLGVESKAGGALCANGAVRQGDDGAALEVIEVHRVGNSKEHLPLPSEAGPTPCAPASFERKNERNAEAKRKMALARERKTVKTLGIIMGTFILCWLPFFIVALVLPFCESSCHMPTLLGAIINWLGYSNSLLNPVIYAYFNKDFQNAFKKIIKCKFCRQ

[10] = biological target: 5-hydroxytryptamine receptor 1B (Homo sapiens, UniProt P28222); assay: Inhibition of human 5HT1B receptor
Sequence of 5-hydroxytryptamine receptor 1B (P28222 whole entry): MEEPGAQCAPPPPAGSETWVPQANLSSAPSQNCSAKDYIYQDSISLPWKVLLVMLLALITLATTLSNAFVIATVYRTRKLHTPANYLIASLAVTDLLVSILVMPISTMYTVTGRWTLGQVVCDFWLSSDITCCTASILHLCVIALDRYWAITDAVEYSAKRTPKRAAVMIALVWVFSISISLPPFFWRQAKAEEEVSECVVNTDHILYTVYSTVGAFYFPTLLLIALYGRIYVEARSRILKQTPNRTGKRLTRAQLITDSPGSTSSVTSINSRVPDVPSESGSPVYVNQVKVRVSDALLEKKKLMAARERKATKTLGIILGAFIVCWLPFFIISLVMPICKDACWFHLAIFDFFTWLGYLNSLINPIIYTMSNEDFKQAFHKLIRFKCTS

[11] = biological target: 5-hydroxytryptamine receptor 2A (Homo sapiens, UniProt P28223); assay: Inhibition of human 5HT2A receptor
Sequence of 5-hydroxytryptamine receptor 2A (P28223 whole entry): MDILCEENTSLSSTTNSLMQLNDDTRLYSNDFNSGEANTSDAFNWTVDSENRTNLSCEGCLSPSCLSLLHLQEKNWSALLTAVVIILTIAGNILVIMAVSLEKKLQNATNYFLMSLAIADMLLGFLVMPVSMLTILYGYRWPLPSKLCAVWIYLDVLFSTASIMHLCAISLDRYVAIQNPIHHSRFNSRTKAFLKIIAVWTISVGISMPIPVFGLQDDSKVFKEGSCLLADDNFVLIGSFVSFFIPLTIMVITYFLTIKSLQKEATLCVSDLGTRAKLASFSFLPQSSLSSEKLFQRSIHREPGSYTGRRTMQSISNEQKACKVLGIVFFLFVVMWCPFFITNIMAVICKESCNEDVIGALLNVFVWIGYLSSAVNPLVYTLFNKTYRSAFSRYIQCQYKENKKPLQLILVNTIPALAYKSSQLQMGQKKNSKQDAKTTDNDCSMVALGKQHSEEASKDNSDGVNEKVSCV

[12] = biological target: C-C chemokine receptor type 2 (Homo sapiens, UniProt P41597); assay: Inhibition of human CCR2b
[13] = biological target: C-C chemokine receptor type 3 (Homo sapiens, UniProt P51677); assay: Inhibition of human CCR3
Sequence of C-C chemokine receptor type 3 (P51677 whole entry): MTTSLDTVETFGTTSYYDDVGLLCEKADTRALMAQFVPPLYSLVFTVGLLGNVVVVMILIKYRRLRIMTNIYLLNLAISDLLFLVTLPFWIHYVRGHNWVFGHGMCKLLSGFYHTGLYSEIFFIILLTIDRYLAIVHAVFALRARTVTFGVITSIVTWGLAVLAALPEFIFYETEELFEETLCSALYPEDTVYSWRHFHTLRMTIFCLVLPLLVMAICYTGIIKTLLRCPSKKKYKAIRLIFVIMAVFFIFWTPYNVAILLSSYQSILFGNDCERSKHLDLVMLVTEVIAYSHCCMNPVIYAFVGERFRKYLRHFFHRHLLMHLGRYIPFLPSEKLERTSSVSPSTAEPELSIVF

[14] = biological target: 5-hydroxytryptamine receptor 2B (Homo sapiens, UniProt P41595); assay: Inhibition of human 5HT2B receptor
Sequence of 5-hydroxytryptamine receptor 2B (P41595 whole entry): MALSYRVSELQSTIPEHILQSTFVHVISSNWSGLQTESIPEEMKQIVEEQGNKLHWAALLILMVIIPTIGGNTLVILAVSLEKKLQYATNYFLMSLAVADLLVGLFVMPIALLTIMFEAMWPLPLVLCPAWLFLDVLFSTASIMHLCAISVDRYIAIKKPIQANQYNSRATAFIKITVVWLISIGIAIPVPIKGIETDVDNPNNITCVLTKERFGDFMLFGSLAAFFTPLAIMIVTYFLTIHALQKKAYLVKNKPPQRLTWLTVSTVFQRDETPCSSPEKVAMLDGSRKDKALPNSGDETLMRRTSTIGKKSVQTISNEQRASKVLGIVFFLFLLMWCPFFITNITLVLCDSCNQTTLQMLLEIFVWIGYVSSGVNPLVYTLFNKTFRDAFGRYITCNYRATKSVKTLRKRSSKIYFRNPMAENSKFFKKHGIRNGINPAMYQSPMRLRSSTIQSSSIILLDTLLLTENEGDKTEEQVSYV

[15] = biological target: 5-hydroxytryptamine receptor 2C (Homo sapiens, UniProt P28335); assay: Inhibition of human 5HT2C receptor
Sequence of 5-hydroxytryptamine receptor 2C (P28335 whole entry): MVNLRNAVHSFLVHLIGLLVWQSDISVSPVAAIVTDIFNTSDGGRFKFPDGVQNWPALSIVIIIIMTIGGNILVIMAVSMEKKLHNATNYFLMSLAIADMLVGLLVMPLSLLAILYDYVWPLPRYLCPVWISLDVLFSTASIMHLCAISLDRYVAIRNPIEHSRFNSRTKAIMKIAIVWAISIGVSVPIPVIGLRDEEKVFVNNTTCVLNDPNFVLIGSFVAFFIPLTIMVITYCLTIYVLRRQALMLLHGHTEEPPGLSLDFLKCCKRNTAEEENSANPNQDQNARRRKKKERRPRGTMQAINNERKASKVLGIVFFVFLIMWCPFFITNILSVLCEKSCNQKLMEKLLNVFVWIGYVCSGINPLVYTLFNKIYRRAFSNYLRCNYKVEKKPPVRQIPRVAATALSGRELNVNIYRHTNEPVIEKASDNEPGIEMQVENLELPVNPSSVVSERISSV

[16] = biological target: Serotonin 3 (5-HT3) receptor; assay: Inhibition of human 5HT3 receptor; format: protein-complex assay
[17] = biological target: 5-hydroxytryptamine receptor 6 (Homo sapiens, UniProt P50406); assay: Inhibition of human 5HT6 receptor
[18] = biological target: 5-hydroxytryptamine receptor 7 (Homo sapiens, UniProt P34969); assay: Inhibition of human 5HT7 receptor
[19] = biological target: Muscarinic acetylcholine receptor M1 (Homo sapiens, UniProt P11229); assay: Inhibition of human muscarinic receptor M1
[20] = biological target: Muscarinic acetylcholine receptor M2 (Homo sapiens, UniProt P08172); assay: Inhibition of human muscarinic receptor M2
Sequence of Muscarinic acetylcholine receptor M2 (P08172 whole entry): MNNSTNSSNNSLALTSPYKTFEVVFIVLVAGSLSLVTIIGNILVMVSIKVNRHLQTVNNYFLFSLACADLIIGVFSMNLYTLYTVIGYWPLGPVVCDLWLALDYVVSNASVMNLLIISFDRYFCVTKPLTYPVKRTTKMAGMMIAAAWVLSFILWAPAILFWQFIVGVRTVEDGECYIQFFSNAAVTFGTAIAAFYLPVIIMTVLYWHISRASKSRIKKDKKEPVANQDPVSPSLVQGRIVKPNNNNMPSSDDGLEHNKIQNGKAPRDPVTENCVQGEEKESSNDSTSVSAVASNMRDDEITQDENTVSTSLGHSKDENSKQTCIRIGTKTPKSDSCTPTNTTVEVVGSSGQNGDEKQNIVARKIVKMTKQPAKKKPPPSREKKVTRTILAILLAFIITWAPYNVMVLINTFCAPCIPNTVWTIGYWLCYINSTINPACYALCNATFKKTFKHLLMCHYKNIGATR

[21] = biological target: Muscarinic acetylcholine receptor M3 (Homo sapiens, UniProt P20309); assay: Inhibition of human muscarinic receptor M3
[22] = biological target: Muscarinic acetylcholine receptor M4 (Homo sapiens, UniProt P08173); assay: Inhibition of human muscarinic receptor M4
[23] = biological target: Muscarinic acetylcholine receptor M5 (Homo sapiens, UniProt P08912); assay: Inhibition of human muscarinic receptor M5
D(1A) dopamine receptor = D(1A) dopamine receptor (Homo sapiens, UniProt P21728); assay: Inhibition of human dopamine receptor D1
D(2) dopamine receptor = D(2) dopamine receptor (Homo sapiens, UniProt P14416); assay: Inhibition of human dopamine receptor D2
Sequence of D(2) dopamine receptor (P14416 whole entry): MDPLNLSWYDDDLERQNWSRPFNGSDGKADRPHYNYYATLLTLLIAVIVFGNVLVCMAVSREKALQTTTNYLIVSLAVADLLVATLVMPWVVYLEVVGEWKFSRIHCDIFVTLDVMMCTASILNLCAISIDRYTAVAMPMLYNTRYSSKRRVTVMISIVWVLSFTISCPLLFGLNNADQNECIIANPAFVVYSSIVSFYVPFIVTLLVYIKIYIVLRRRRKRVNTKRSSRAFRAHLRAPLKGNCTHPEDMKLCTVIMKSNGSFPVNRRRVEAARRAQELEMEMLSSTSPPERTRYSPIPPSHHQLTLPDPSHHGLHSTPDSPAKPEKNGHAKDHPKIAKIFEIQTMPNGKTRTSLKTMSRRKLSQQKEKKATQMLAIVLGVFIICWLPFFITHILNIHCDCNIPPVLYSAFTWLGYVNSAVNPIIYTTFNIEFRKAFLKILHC

D(3) dopamine receptor = D(3) dopamine receptor (Homo sapiens, UniProt P35462); assay: Inhibition of human dopamine receptor D3
Sequence of D(3) dopamine receptor (P35462 whole entry): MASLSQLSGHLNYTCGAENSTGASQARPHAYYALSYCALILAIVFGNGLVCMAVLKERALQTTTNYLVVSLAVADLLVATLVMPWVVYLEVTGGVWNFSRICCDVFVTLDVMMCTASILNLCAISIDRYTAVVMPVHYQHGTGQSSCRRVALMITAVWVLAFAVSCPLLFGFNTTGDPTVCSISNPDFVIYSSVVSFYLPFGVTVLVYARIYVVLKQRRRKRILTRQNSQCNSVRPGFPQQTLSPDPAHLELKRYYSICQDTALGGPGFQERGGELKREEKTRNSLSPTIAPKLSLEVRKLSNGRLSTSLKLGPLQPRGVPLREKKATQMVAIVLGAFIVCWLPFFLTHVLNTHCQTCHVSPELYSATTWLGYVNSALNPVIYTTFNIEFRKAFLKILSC

D(4) dopamine receptor = D(4) dopamine receptor (Homo sapiens, UniProt P21917); assay: Inhibition of human dopamine receptor D4.4
[24] = biological target: Adrenergic receptor alpha-1 (Homo sapiens, UniProt P35348+P25100+P35368); assay: Inhibition of human adrenergic alpha-1 receptor; format: protein assay
[25] = biological target: Alpha-2A adrenergic receptor (Homo sapiens, UniProt P08913); assay: Inhibition of human adrenergic alpha-2A receptor
[26] = biological target: Alpha-2B adrenergic receptor (Homo sapiens, UniProt P18089); assay: Inhibition of human adrenergic alpha-2B receptor
[27] = biological target: Alpha-2C adrenergic receptor (Homo sapiens, UniProt P18825); assay: Inhibition of human adrenergic alpha-2C receptor
[28] = biological target: Beta-1 adrenergic receptor (Homo sapiens, UniProt P08588); assay: Inhibition of human adrenergic beta-1 receptor
[29] = biological target: Beta-2 adrenergic receptor (Homo sapiens, UniProt P07550); assay: Inhibition of human adrenergic beta-2 receptor
Sequence of Beta-2 adrenergic receptor (P07550 whole entry): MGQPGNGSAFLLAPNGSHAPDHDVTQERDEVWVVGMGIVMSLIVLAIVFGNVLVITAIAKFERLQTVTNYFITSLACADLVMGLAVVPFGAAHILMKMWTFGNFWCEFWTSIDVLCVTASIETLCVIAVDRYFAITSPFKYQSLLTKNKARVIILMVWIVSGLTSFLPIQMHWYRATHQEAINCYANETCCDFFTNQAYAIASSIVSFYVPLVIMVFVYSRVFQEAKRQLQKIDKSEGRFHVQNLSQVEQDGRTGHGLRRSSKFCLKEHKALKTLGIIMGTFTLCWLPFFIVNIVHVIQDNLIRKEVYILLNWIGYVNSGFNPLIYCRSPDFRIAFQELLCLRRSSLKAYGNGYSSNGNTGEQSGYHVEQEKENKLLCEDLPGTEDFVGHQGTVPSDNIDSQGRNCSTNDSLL

Mu-type opioid receptor = Mu-type opioid receptor (Homo sapiens, UniProt P35372); assay: Inhibition of human mu opioid receptor
[30] = biological target: Kappa-type opioid receptor (Homo sapiens, UniProt P41145); assay: Inhibition of human kappa opioid receptor
[31] = biological target: Delta-type opioid receptor (Homo sapiens, UniProt P41143); assay: Inhibition of human delta opioid receptor

SMILES: CC(=O)Nc1cc2ccccc2cc1/C=C/C(=O)N1CCN(Cc2ccc(F)cc2)C[C@H]1C
IC50 [1]: 80 nM
IC50 [2]: 500 nM
IC50 [3]: 13 nM

SMILES: C[C@@H]1CN(Cc2ccc(F)cc2)CCN1C(=O)COc1ccc(Cl)cc1NC(N)=O.Cl [BX 471]
bioavailability [4]: 100%
Cmax (Rattus norvegicus): 400 nM
half-life [5]: 1.9 h
AUC [6]: 139 ng·h/mL

SMILES: CC(=O)Nc1cc2ncccc2cc1/C=C/C(=O)N1C2CCC1CN(Cc1ccc(F)cc1)C2
IC50 [1]: 150 nM
IC50 [2]: 50 nM

SMILES: COc1cc(/C=C/C(=O)N2C3CCC2CN(Cc2ccc(F)cc2)C3)c(NC(C)=O)cc1Cl
IC50 [1]: 7 nM
IC50 [2]: 4 nM
bioavailability [4]: 83%
Cmax (Rattus norvegicus): 80 nM
half-life [5]: 5.1 h
AUC [6]: 158 ng·h/mL

SMILES: CN(C)CC(=O)Nc1cc(Cl)ccc1/C=C/C(=O)N1C2CCC1CN(Cc1ccc(F)cc1)C2
IC50 [1]: 30 nM
IC50 [2]: 40 nM
IC50 [3]: 9 nM
bioavailability [4]: 77%
Cmax (Rattus norvegicus): 407 nM
half-life [5]: 2.92 h
AUC [6]: 1070 ng·h/mL

SMILES: COc1cc(/C=C/C(=O)N2CCN(Cc3ccc(F)cc3)C[C@H]2C)c(NC(C)=O)cc1Cl
bioavailability [4]: 100%
Cmax (Rattus norvegicus): 396 nM
half-life [5]: 4.1 h
AUC [6]: 750 ng·h/mL

SMILES: CC(=O)Nc1cc(Cl)ccc1/C=C/C(=O)N1C2CCC1CN(Cc1ccc(F)cc1)C2
IC50 [1]: 200 nM

SMILES: CC(=O)Nc1cc(Cl)ccc1/C=C/C(=O)N1CCCN(Cc2ccc(F)cc2)C[C@H]1C
IC50 [1]: 1600 nM

Continued, values first:

IC50 [1]: 1700 nM
SMILES: CC(=O)Nc1cc(Cl)ccc1/C=C/C(=O)N1C[C@H]2C[C@@H]1CN2Cc1ccc(F)cc1

IC50 [1]: 300 nM
SMILES: CC(=O)Nc1cc(Cl)ccc1/C=C/C(=O)N1CC2CCC(C1)N2Cc1ccc(F)cc1

IC50 [1]: 360 nM
SMILES: CC(=O)Nc1cc(Cl)ccc1CCC(=O)N1CCN(Cc2ccc(F)cc2)C[C@H]1C

IC50 [1]: 800 nM
SMILES: COc1cc2c(cc1Cl)NC(=O)NC2CC(=O)N1CCN(Cc2ccc(F)cc2)C[C@H]1C (stereo partly drawn)

bioavailability [4]: 95%
Cmax (Rattus norvegicus): 850 nM
half-life [5]: 16.5 h
AUC [6]: 784 ng·h/mL
IC50 [7]: > 10000 nM
IC50 [8]: > 100000 nM
IC50 [9]: > 1000 nM
IC50 [10]: > 1000 nM
IC50 [11]: > 1000 nM
IC50 [12]: > 10000 nM
IC50 [13]: > 10000 nM
IC50 [14]: > 1000 nM
IC50 [15]: > 1000 nM
IC50 [16]: > 1000 nM
IC50 [17]: > 1000 nM
IC50 [18]: > 1000 nM
IC50 [19]: > 1000 nM
IC50 [20]: > 1000 nM
IC50 [21]: > 1000 nM
IC50 [22]: > 1000 nM
IC50 [23]: > 1000 nM
IC50 (D(1A) dopamine receptor): > 1000 nM
IC50 (D(2) dopamine receptor): > 1000 nM
IC50 (D(3) dopamine receptor): > 1000 nM
IC50 (D(4) dopamine receptor): > 1000 nM
IC50 [24]: > 1000 nM
IC50 [25]: > 1000 nM
IC50 [26]: > 1000 nM
IC50 [27]: > 1000 nM
IC50 [28]: > 1000 nM
IC50 [29]: > 1000 nM
IC50 (Mu-type opioid receptor): > 1000 nM
IC50 [30]: > 1000 nM
IC50 [31]: > 1000 nM
SMILES: CC(=O)Nc1cc(Cl)ccc1/C=C/C(=O)N1CCN(Cc2ccc(F)cc2)C[C@H]1C

IC50 [1]: 30 nM
IC50 [2]: 1000 nM
IC50 [3]: 20 nM
SMILES: CC(=O)Nc1cc2ncccc2cc1/C=C/C(=O)N1CCN(Cc2ccc(F)cc2)C[C@H]1C

bioavailability [4]: 90%
Cmax (Rattus norvegicus): 934 nM
half-life [5]: 11 h
AUC [6]: 487 ng·h/mL
SMILES: C[C@@H]1CN(Cc2ccc(F)cc2)CCN1C(=O)/C=C/c1ccc(Cl)cc1NC(N)=O
